Experiment [1] can be described thus: inhibitors of TNFa-induced NFkB p65 translocation, primary screen, imaging, HUVEC, MLSMR starter and 10KST1 sets (AID 438).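 For inhibition: signal is the nuclear over cytoplasmic p65 intensity ratio per well.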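 Note: compound added about 3h40 before a 20 min TNFalpha stimulation.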 Particulars: HUVEC TNFa-induced p65 nuclear translocation; cell count: measured here: nuclei count (cytotoxicity indicator), at 2.08 µM; inhibition: at 2 µM, stronger effect = higher value, 0% TNFa-plus-vehicle, 100% no-TNFa wells.
The nature of experiment [2]: reduction of polyQ htt aggregates in cells – imaging, exon1htt(103Q)mCFP cells, high-content imaging, primary screen (AID 483;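 active = visual image review flags a hit and inhibition of aggregation exceeds 20%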;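 note: compound exposure lasted 3 days before fixation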;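 for nuclei count: percent of the per-plate median nuclei count of sample wells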). Particulars: exon1htt(103Q)mCFP cell line, aggregate imaging, at 2 µM; inhibition of aggregation: stronger effect = higher value; nuclei count: measured here: cell count, toxicity.
Experiment [3] is described as follows: endothelial E-selectin expression blockers – imaging, HUVEC, immunofluorescence, MLSMR starter and 10KST1 sets, primary screen (AID 487;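 active = visually confirmed hit in the image check and inhibition above 20%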;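 for inhibition: signal is fraction of cell area covered by stained E-selectin grains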;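 for nuclei count: 100% = median nuclei count of all wells on the same plate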). The settings on record: HUVEC TNFalpha-induced E-selectin immunofluorescence imaging, at 2 µM; inhibition: stronger effect = higher value; nuclei count: measured here: cell number, toxicity.
The target of experiment [4] is Voltage-gated potassium channel subunit beta-2 (Rattus norvegicus) (UniProt P62483). Nature of the experiment: inhibitors of rat Kvbeta2 reductase activity – biochemical, NADPH fluorescence, primary screen (AID 622;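 active = fluorescence slope higher than the sample average by over 3 SD, cut at about -0.22 in these data, passing the limit was not always enough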;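 note: slope of raw intensity against log time taken from 70 to 1610 s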). Particulars: recombinant KvBeta, 4-cyanobenzaldehyde reduction, at 10 µM, stronger effect = higher value.
Experiment [5] shares this target. The experiment in a line: enhancers of rat Kvbeta2 NADPH turnover – biochemical, NADPH fluorescence, primary screen (AID 623;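 active = NADPH fluorescence slope more negative than the mean of all samples by about 3 SD, 99.7% confidence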;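 note: fluorescence intensity change per second fitted from 20 to 320 s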). Particulars: Recombinant KvBeta, NADPH fluorescence decrease slope, 10 min; at 10 µM; stronger effect = lower value.
For experiment [6], the target named is Muscarinic acetylcholine receptor M4 (Homo sapiens) (UniProt P08173). The experiment in a line: M4-linked GIRK flux change, two-sided – cell-based, HEK293 M4/GIRK, thallium flux, BTC-AM, M4 allosteric agonist project, primary screen (AID 625;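 active = fluorescence slope after compound addition differing from the mean of all tested samples at 99.7% confidence, mostly higher but some lower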;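 note: thallium influx through GIRK channels coupled to M4 in HEK293 cells with BTC-AM dye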). The settings on record: at 10 µM, actives lie on both sides. A digest of the protocol:
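assay system = HEK293 cells with M4 receptor and GIRK channels | medium = pH 7.3 thallium assay buffer | doses = 10 µM final, single point | timing = cells overnight at 37 °C, BTC-AM loading 1 h, reads 2 min total | signal = BTC-AM fluorescence, 1 Hz kinetic reads | read-out = post-addition slope, 15–24 s, of baseline-normalized fluorescence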

A short description of experiment [7]: blockers of RIG-like receptor reporter activation – cell-based, Sendai virus stimulus, luciferase, 10K MLSCN set, TLR/RLR signaling modifier project, primary screen (AID 602276;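 active = inhibition at or above 50% at 10 µM; inactive = inhibition below 50%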;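 note: firefly luciferase from ISG56 promoter only with Renilla not read in this screen; 0% = Sendai virus plus DMSO and 100% = medium plus DMSO without virus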). Particulars: HEK293 RL24 IRF3 luciferase reporter, at 10 µM, stronger effect = higher value. (In a reporter assay the amount or activity of a reporter protein is the signal.)
The nature of experiment [8]: TLR3 IRF3 reporter activation blockers – cell-based, poly I:C stimulus, luciferase, 10K MLSCN set, primary screen (AID 602277;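 active = inhibition of the reporter signal at or above 50%; inactive = inhibition below 50%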). The settings on record: HEK293-TLR3 RL24 IRF3 luciferase reporter, at 10 µM, stronger effect = higher value.

In general, inhibition refers to the drop in the measured response relative to a control, in per cent.

Active and inactive are the calls of the source.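 Rule for the calls, unless noted: active = inhibition above 20% together with a positive visual image hit; inconclusive = visual image hit but inhibition not above 20%; inactive = no visual image hit.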

Sequence of Muscarinic acetylcholine receptor M4 (Homo sapiens) (P08173 whole entry, looked up): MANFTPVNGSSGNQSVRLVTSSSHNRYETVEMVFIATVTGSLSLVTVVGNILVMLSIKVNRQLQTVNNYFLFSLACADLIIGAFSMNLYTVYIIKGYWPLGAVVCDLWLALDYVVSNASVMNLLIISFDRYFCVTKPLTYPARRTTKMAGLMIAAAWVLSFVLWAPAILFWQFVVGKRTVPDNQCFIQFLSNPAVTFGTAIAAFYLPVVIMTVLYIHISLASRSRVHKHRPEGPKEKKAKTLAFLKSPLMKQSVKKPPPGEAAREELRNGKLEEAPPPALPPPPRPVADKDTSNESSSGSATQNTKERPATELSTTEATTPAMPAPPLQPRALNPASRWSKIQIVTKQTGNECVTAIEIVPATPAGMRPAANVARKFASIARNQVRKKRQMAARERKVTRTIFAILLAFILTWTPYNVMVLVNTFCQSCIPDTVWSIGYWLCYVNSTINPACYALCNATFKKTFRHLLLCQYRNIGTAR
Sequence of Voltage-gated potassium channel subunit beta-2 (Rattus norvegicus) (P62483 whole entry, looked up): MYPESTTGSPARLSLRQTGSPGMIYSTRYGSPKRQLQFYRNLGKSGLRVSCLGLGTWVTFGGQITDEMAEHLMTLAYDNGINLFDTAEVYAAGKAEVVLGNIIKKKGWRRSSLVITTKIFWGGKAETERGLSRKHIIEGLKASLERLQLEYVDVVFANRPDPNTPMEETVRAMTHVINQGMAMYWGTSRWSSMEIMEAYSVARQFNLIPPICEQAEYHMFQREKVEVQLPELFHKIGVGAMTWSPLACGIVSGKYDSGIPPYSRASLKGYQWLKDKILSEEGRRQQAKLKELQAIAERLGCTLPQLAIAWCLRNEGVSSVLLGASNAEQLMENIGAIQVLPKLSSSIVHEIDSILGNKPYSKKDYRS

`CN(C(=O)c1ccncc1)C1CC(C)(C)N(O)C(C)(C)C1`: the cell count in experiment [1] amounted to 344. The inhibition in experiment [1] is 2.8% (inactive); in experiment [3], -67.4% (inactive); in experiment [7], -0.539% (inactive); in experiment [8], 8.86% (inactive). Moreover, the inhibition of aggregation in experiment [2] is -9.8% (inactive). Besides, the nuclei count in experiment [2] was determined as 103%; in experiment [3], 119%. The fluorescence slope is -0.592 (inactive) in experiment [4] and 0.00587 (inactive) in experiment [6]. The NADPH fluorescence slope in experiment [5] is -2.2e-05 (inactive).

For the molecule `O=C(O)c1cnn2c1NC(c1ccc(F)cc1)CC2C(F)(F)F` (centres undefined), in experiment [1], the cell count was found to be 613. The inhibition is 10.2% (inactive) in experiment [1], -85.7% (inactive) in experiment [3], 10.7% (inactive) in experiment [7] and 1.93% (inactive) in experiment [8]. Further, the inhibition of aggregation in experiment [2] was -6.3% (inactive). Besides, the nuclei count in experiment [2] was found to be 99.2%; in experiment [3] it was 116%. In addition, the fluorescence slope in experiment [4] was -0.472 (inactive); in experiment [6] it was 0.00543 (inactive). Also, the NADPH fluorescence slope in experiment [5] is -4.5e-05 (inactive).

In the case of `CCNc1nc(NCC)n2c(SCc3nc4ccccc4c(=O)[nH]3)nnc2n1`, the cell count in experiment [1] turned out to be 554. Moreover, the inhibition in experiment [1] was -3.9% (inactive); in experiment [3], -31.4% (inactive); in experiment [7], -0.856% (inactive); in experiment [8], -4.01% (inactive). In addition, the inhibition of aggregation in experiment [2] is 9.2% (inactive). Moreover, the nuclei count in experiment [2] is 84.7%; in experiment [3], 113%. Also, the values for the fluorescence slope in experiment [4] and in experiment [6] were -0.539 (inactive) and 0.00293 (inactive), respectively. Moreover, the NADPH fluorescence slope in experiment [5] was -0.000149 (inactive).

For `COc1ccccc1C(=O)Nc1ccc(N2CCN(S(C)(=O)=O)CC2)cc1`, the cell count in experiment [1] was determined as 320. Also, the inhibition is -6.8% (inactive) in experiment [1], 18.3% (inactive) in experiment [3], -8.58% (inactive) in experiment [7] and -50.2% (inactive) in experiment [8]. In addition, the inhibition of aggregation in experiment [2] was 7% (inactive). Moreover, the nuclei count is 127% in experiment [2] and 116% in experiment [3]. The fluorescence slope was -0.242 (inactive) in experiment [4] and 0.00706 (inactive) in experiment [6]. For the same molecule, the NADPH fluorescence slope in experiment [5] was -2.5e-06 (inactive).

Regarding `Cc1cc2c(=O)n(CC(=O)N3CCN(c4ccccc4)CC3)cnc2s1`, the cell count in experiment [1] was found to be 632. The inhibition was -22.3% (inactive) in experiment [1], 2.7% (inactive) in experiment [3], 7.52% (inactive) in experiment [7] and 14.5% (inactive) in experiment [8]. For the same molecule, in experiment [2], the inhibition of aggregation is 0.5% (inactive). The values for the nuclei count in experiment [2] and in experiment [3] were 105% and 94.9%, respectively. The fluorescence slope is -0.595 (inactive) in experiment [4] and 0.0045 (inactive) in experiment [6]. Besides, the NADPH fluorescence slope in experiment [5] is 1.9e-06 (inactive).

`CCOP(=O)(c1ccc(N(C)C)cc1)C(O)c1cc(OC)c(OC)c(OC)c1` (centres undefined): the cell count in experiment [1] amounted to 713. Moreover, the inhibition was -0.6% (inactive) in experiment [1], 10.2% (inactive) in experiment [3], 4.26% (inactive) in experiment [7] and 21% (inactive) in experiment [8]. Moreover, in experiment [2], the inhibition of aggregation is 0% (inactive). The nuclei count in experiment [2] was determined as 113%; in experiment [3], 103%. In addition, the figures for the fluorescence slope in experiment [4] and in experiment [6] were -0.455 (inactive) and 0.00563 (inactive), respectively. Also, the NADPH fluorescence slope in experiment [5] was -4.5e-05 (inactive).

As to `CCOC(=O)N1CCN(c2cc(=O)n(-c3ccc(OCC)cc3)c(=O)[nH]2)CC1`, in experiment [1], the cell count turned out to be 551. For the same molecule, the inhibition was -10% (inactive) in experiment [1], -26.9% (inactive) in experiment [3], 3.3% (inactive) in experiment [7] and 10.8% (inactive) in experiment [8]. Further, the inhibition of aggregation in experiment [2] was 9.3% (inactive). Moreover, the nuclei count in experiment [2] came out at 109%; in experiment [3], 112%. For the same molecule, the fluorescence slope in experiment [4] was -0.431 (inactive); in experiment [6], 0.00574 (inactive). The NADPH fluorescence slope in experiment [5] was 0.0001 (inactive).

As to `CCOC(=O)/C=C(\C)Sc1cc(=O)oc2ccccc12`, the cell count in experiment [1] amounted to 571. Also, the inhibition is 18.4% (inactive) in experiment [1], -103% (inactive) in experiment [3], 25.8% (inactive) in experiment [7] and 47.5% (inactive) in experiment [8]. In addition, in experiment [2], the inhibition of aggregation was -8.4% (inactive). For the same molecule, the results for the nuclei count in experiment [2] and in experiment [3] were 93.3% and 126%, respectively. The fluorescence slope in experiment [4] was -0.549 (inactive); in experiment [6], 0.00418 (inactive). The NADPH fluorescence slope in experiment [5] was -6e-05 (inactive).

Take `CCOc1ccc(OCC)c(NC(=O)C2CCN(S(=O)(=O)c3cnc[nH]3)CC2)c1`: the cell count in experiment [1] turned out to be 377. Besides, the inhibition in experiment [1] was -1.3% (inactive); in experiment [3], 22.9% (inactive); in experiment [7] it was 4.79% (inactive); in experiment [8], 10.8% (inactive). Moreover, the inhibition of aggregation in experiment [2] was -15.6% (inactive). For the same molecule, the figures for the nuclei count in experiment [2] and in experiment [3] were 101% and 80.4%, respectively. Further, the fluorescence slope in experiment [4] was -0.572 (inactive); in experiment [6] it was 0.00665 (inactive). For the same molecule, in experiment [5], the NADPH fluorescence slope was -2.9e-05 (inactive).

For `COc1ccc(N2C(=O)C3CCCN3C2c2ccc(F)cc2)cc1Cl` (centres undefined), the cell count in experiment [1] turned out to be 412. Further, the inhibition in experiment [1] is -2.7% (inactive); in experiment [3], 18.5% (inactive); in experiment [7] it was 7.49% (inactive); in experiment [8], 14.6% (inactive). Further, in experiment [2], the inhibition of aggregation is -12.9% (inactive). The nuclei count in experiment [2] came out at 101%; in experiment [3], 89.1%. Moreover, the values for the fluorescence slope in experiment [4] and in experiment [6] were -0.538 (inactive) and 0.00539 (inactive), respectively. In experiment [5], the NADPH fluorescence slope is -1.5e-05 (inactive).

`C=CCn1c(=O)[nH]c2cc(C(=O)N3CCN(c4cc(C)ccc4C)CC3)ccc2c1=O`: in experiment [1], the cell count was found to be 481. Besides, the inhibition in experiment [1] was -28.5% (inactive); in experiment [3], -67.4% (inactive); in experiment [7], 14.1% (inactive); in experiment [8], -2.95% (inactive). For the same molecule, the inhibition of aggregation in experiment [2] was -1.6% (inactive). Also, the results for the nuclei count in experiment [2] and in experiment [3] were 109% and 127%, respectively. Moreover, the fluorescence slope in experiment [4] was -0.245 (inactive); in experiment [6], 0.00726 (inactive). In experiment [5], the NADPH fluorescence slope was -2.6e-05 (inactive).

As to `CCn1c(=O)cc(SCC(=O)N2CCN(C3CCCCC3)CC2)c2ccccc21`, the cell count in experiment [1] came out at 417. Besides, the inhibition in experiment [1] was -5.2% (inactive); in experiment [3] it was -69.8% (inactive); in experiment [7] it was 8.4% (inactive); in experiment [8], 65.5% (active). Besides, in experiment [2], the inhibition of aggregation was -6.7% (inactive). Also, the nuclei count in experiment [2] stood at 131%; in experiment [3] it was 108%. Besides, the fluorescence slope was -0.565 (inactive) in experiment [4] and 0.0055 (inactive) in experiment [6]. Further, the NADPH fluorescence slope in experiment [5] was 1.7e-06 (inactive).

In the case of `C/C(N)=C(\C#N)C(=O)NCCc1ccccn1`, the cell count in experiment [1] came to 326. Besides, the inhibition in experiment [1] is -1.7% (inactive); in experiment [3], -26.9% (inactive); in experiment [7], 7.83% (inactive); in experiment [8], 13.8% (inactive). Moreover, in experiment [2], the inhibition of aggregation is -11.6% (inactive). Also, the values for the nuclei count in experiment [2] and in experiment [3] were 106% and 102%, respectively. Besides, the fluorescence slope is -0.613 (inactive) in experiment [4] and 0.00369 (inactive) in experiment [6]. The NADPH fluorescence slope in experiment [5] was 2e-05 (inactive).

Consider `CCOC(=O)C1CCN(C(=O)Nc2ccc(Cl)cc2Cl)CC1`, for which the cell count in experiment [1] is 262. The inhibition in experiment [1] was 0% (inactive); in experiment [3], -16.8% (inactive); in experiment [7] it was 14% (inactive); in experiment [8] it was 1.16% (inactive). Moreover, the inhibition of aggregation in experiment [2] was 25.3% (inactive). In addition, the nuclei count was determined as 89.6% in experiment [2] and 80.6% in experiment [3]. Moreover, the results for the fluorescence slope in experiment [4] and in experiment [6] were -0.463 (inactive) and 0.00434 (inactive), respectively. For the same molecule, in experiment [5], the NADPH fluorescence slope is -4.6e-05 (inactive).

The record behind these values is PubChem BioAssay.
